The source made the active and inactive calls. The rule behind the calls is not given here.
Tests used:
[1] = Competitive inhibition of aminoglycoside 6'-N-acetyltransferase Ib (unknown origin) expressed in Escherichia coli using kanamycin A as substrate by Lineweaver-Burk plot analysis in presence of acetyl CoA
Procedure, shortened: (§1)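 Partially purified His-Patch thioredoxin-fused enzyme from E. coli (pBAD102, arabinose-induced), in 20 mM Tris pH 7.5 with 0.2 mM DTNB. Kanamycin A varied 3–18 μM with acetyl CoA fixed at 100 μM, at several inhibitor concentrations. Mix held 10 min at room temperature before enzyme. Initial rates followed at 412 nm, mode assigned from Lineweaver-Burk plots, in triplicate.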

[2] = Non-competitive inhibition of aminoglycoside 6'-N-acetyltransferase Ib (unknown origin) expressed in Escherichia coli using acetyl CoA as substrate by Lineweaver-Burk plot analysis in presence of kanamycin A
Procedure, shortened: as §1, with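 “Acetyl CoA” for “Kanamycin A”, “5–72” for “3–18”, “kanamycin A” for “acetyl CoA”, “25” for “100”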

[3] = Inhibition of aminoglycoside 6'-N-acetyltransferase Ib (unknown origin)-mediated acetylation expressed in Escherichia coli using kanamycin A and acetyl CoA as substrate at 100 uM preincubated for 10 mins followed by enzyme addition by spectrophotometric analysis relative to control
Procedure, shortened: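 Enzyme: thioredoxin-fused AAC(6′)-Ib, arabinose-induced in E. coli, partially purified by DEAE ion exchange. Reaction: 20 mM Tris pH 7.5, 0.2 mM DTNB, 50 μM acetyl CoA, 18 μM kanamycin A, compound at 100 μM in 10% DMSO. Mix held 10 min at room temperature before enzyme added. CoA–SH release read at 412 nm. Percent inhibition from initial velocities versus no-compound reactions; mean of three experiments.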

[4] = Inhibition of aminoglycoside 6'-N-acetyltransferase Ib (unknown origin)-mediated acetylation expressed in Escherichia coli using kanamycin A and acetyl CoA as substrate at 100 uM preincubated for 10 mins followed by enzyme addition by spectrophotometric analysis in presence of Triton X-100
Procedure, shortened: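 Compound at 100 μM in 10% DMSO, with 20 mM Tris pH 7.5, 0.2 mM DTNB, 50 μM acetyl CoA, 18 μM kanamycin A and 0.01% Triton X-100. Preincubated 10 min at room temperature, then partially purified enzyme added. Absorbance at 412 nm gave initial velocities. Percent inhibition taken against compound-free reactions, mean of three experiments.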

[5] = Inhibition of aminoglycoside 6'-N-acetyltransferase Ib (unknown origin)-mediated acetylation expressed in Escherichia coli using 5 to 72 uM acetyl CoA and 25 uM kanamycin A as substrate preincubated for 10 mins followed by enzyme addition by spectrophotometric analysis
Procedure, shortened: (§2)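 Enzyme partially purified on DEAE from arabinose-induced E. coli, in 20 mM Tris pH 7.5 with 0.2 mM DTNB and 10% DMSO. Inhibitor at a range of concentrations, acetyl CoA 5–72 μM, kanamycin A 25 μM. 10 min room-temperature preincubation before enzyme. CoA-SH release read at 412 nm. Ki from initial velocities by nonlinear regression, in triplicate.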

[6] = Inhibition of aminoglycoside 6'-N-acetyltransferase Ib (unknown origin)-mediated acetylation expressed in Escherichia coli using 3 to 18 uM kanamycin A and 100 uM acetyl CoA as substrate preincubated for 10 mins followed by enzyme addition by spectrophotometric analysis
Procedure, shortened: as §2, with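 “concentrations, kanamycin A 3–18 μM,” for “concentrations,”, “100” for “5–72 μM, kanamycin A 25”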

| Structure (SMILES) | Ki [1] | Ki [2] | inhibition [3] | inhibition [4] | Ki [5] | Ki [6] |
| --- | --- | --- | --- | --- | --- | --- |
| Cc1cccc(N2C(=O)/C(=C/c3ccccc3OCc3ccc(C(=O)O)cc3)C(=O)NC2=S)c1 | 141 µM | 267 µM | 27% | – | – | – |
| O=C(O)c1ccccc1-c1ccc(C=C2C(=O)N(c3ccccc3)C(=S)N(c3ccccc3)C2=O)o1 | 12 µM | 35 µM | 52% | – | – | – |
| O=C1/C(=C/c2ccco2)C(=O)N(c2ccc(Br)cc2)C(=S)N1c1ccccc1 | – | – | – | inactive | – | – |
| O=C1NC(=O)N(c2ccccc2)C(=O)/C1=C\c1ccco1 | – | – | 65% | – | 16 µM | 15 µM |
| O=C1NC(=O)N(c2ccc(O)cc2)C(=O)/C1=C/c1ccccc1OCc1ccc(C(=O)O)cc1 | – | – | 30% | – | 292 µM | 129 µM |
| Cc1ccc(N2C(=O)NC(=O)/C(=C\c3ccccc3OCc3ccc(C(=O)O)cc3)C2=O)cc1C | – | – | 27% | – | 297 µM | 155 µM |
| O=C1NC(=O)N(c2ccc(Cl)cc2)C(=O)/C1=C\c1ccco1 | – | – | 60% | – | 74 µM | 33 µM |
